# L major viab: reduces viability of Leishmania major promastigotes | resazurin fluorescence viability | inhibition, % at 10 µM | 200,000 tested, 9% active | AID 1063; in the data active = inhibition above about 50%;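 also: promastigotes grown with compound for 44 hours at 28 °C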
# Diaphorase inh: diaphorase inhibition or chemical oxidation counter-screen; diaphorase resazurin-to-resorufin fluorescence, NADH, 16 min; bacterial (C. kluyveri) enzyme, not human; inhibition, % at 20 µM; 190,000 tested, 0.69% active; AID 1217;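 active = primary screen inhibition at 20 µM above a set limit, cut at about 50% in these data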;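 also: plate controls were DMSO with full reaction for no effect and wells lacking NADH for full effect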
#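 Test system: Clostridium kluyveri diaphorase enzyme / Quantity: diaphorase at 0.14 U/mL in enzyme working solution / Incubation: 16-min room-temperature incubation before reading / Benchmarks: NADH-free wells as positive control, DMSO-only neutral wells / Signal: resorufin fluorescence 544/590 nm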
# ROMK primary: modulates human ROMK potassium channel activity; P48048; B-score at 10 µM; AID 1918; Tet-inducible ROMK, thallium flux fluorescence; actives lie on both sides; 130,000 tested, 2% active;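 active = signal ratio slope over the read window, or its plate-corrected B-score, at least 3 SD from the plate mean, either direction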;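 also: B-score of the F/F0 ratio slope over 7 to 12 s after thallium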
# Diaph act CS: counter-screen for diaphorase-based assays: diaphorase activators and chemical reducers | AID 1229 | Diaphorase/resazurin coupled assay, resorufin fluorescence, 16 min; active compounds read high; 1 = vehicle wells, 0 = NADH-free wells | 190,000 tested, 0.005% active | activation factor at 20 µM;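 active = diaphorase activity raised at least twofold by the compound at 20 µM; inactive = activation factor below 2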
#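 System – purified diaphorase enzyme from Clostridium kluyveri · Input – enzyme 0.07 U/mL final · Also added – final NADH 0.114 mM, resazurin 0.1 mM · Measured by – fluorescence of resorufin, 544 nm excitation, 590 nm emission · Timing – 16 min enzyme reaction, ambient temperature · Measure – resorufin increase flagging diaphorase activators or reducers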
# WT yeast gro inh: growth inhibition of WT yeast, mitochondrial fusion screen; AID 1362; inhibition, % at 10 µM; 190,000 tested, 2.1% active; mitochondrial fusion phenotypic screen, WT strain; in the data active = inhibition above about 58%; tested in S. cerevisiae
# Cl transport mod: modulators of human KCC2 chloride dependent transport. B-score of Tl+ flux slope (higher = more flux/activation; lower = inhibition) at 10 µM. KCC2 cells, thallium flux FluoZin-2 fluorescence. 190,000 tested, 2.2% active. Q9H2X9. AID 1456;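 active = thallium flux slope and its plate-corrected score both differing from the plate sample mean at a set confidence after two filtering rounds, in either direction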;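 also: slope of fluorescence scaled to starting intensity during 10 to 20 s after thallium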
# Target sequence (Q9H2X9 whole entry, looked up): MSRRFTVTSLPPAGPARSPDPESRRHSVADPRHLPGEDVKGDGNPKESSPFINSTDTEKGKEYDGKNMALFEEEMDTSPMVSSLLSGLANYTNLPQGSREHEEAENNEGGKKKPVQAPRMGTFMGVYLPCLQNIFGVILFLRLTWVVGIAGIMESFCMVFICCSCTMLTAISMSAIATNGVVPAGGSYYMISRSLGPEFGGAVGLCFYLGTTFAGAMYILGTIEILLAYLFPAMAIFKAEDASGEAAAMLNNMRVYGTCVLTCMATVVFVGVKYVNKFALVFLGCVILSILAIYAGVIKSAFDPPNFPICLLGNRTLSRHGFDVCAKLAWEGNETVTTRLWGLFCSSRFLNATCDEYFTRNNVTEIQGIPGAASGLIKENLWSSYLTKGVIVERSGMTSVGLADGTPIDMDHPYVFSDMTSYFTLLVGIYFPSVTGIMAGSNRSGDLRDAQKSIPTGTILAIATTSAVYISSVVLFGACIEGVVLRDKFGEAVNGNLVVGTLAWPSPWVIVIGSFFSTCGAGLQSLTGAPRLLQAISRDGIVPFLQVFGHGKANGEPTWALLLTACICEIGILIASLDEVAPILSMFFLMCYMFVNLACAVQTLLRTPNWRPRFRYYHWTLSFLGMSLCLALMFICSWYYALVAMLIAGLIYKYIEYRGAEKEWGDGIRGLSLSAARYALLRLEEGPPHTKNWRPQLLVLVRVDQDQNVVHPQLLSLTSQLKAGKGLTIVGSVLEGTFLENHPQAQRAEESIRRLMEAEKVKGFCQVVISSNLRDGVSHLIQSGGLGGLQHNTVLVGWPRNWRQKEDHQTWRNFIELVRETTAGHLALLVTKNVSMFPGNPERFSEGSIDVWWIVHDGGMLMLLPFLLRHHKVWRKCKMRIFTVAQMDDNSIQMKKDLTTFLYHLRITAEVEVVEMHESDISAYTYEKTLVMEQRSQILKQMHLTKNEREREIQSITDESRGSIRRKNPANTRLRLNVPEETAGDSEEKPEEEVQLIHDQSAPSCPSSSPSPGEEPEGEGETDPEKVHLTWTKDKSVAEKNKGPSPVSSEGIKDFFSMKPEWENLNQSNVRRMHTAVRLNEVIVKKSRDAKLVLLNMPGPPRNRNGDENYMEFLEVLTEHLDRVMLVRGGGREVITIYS
# KCC2 sec1: confirmation of human KCC2 transport modulators | shares compounds with Cl transport mod | 3,700 tested, 15% active | HEK293-KCC2, thallium flux, FluoZin2 fluorescence; active compounds read high | normalised thallium flux (F/F0 slope) at 10 µM;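 active = thallium flux slope above the same plate's solvent-only control mean plus 3 SD; inconclusive = the two replicate wells disagree; inactive = no significant difference from solvent-only control wells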
# KCC2 bumet counter: bumetanide-insensitive thallium flux in KCC2 cells with ouabain, counter-screen; shares compounds with Cl transport mod; HEK293-KCC2 + bumetanide/ouabain, thallium flux FluoZin2; active compounds read high; normalized thallium flux at 10 µM; 3,700 tested, 49% active;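 active = thallium entry rate above the same plate's blocked-transporter control wells by more than 3 SD; inconclusive = the two repeat wells disagree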;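 also: raw slope of fluorescence over initial fluorescence between 10 and 20 s after thallium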
# KCC2 secondary2: confirmation of human KCC2 transport modulators; AID 1715; HEK293-KCC2, thallium flux FluoZin2 fluorescence; actives lie on both sides; F/F0 rise rate, 10–20 s post-thallium; shares compounds with Cl transport mod; 3,700 tested, 23% active; normalized thallium flux at 10 µM;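 active = thallium flux slope more than 3 SD above or below the plate's solvent-only control mean, mostly below; inconclusive = the two repeat wells disagreed; inactive = no significant shift from solvent-only controls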;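 also: raw slope with 0.1% DMSO as baseline and bumetanide as block control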
# HEK counter1: counter-screen for KCC2 modulators: effect in parental HEK293 cells | thallium flux FluoZin2, ouabain; baseline-ratio fluorescence slope, 10–20 s after thallium | thallium flux rate (normalised fluorescence) at 10 µM | shares compounds with Cl transport mod | 3,700 tested, 46% active;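 active = thallium flux rate significantly above the same plate's solvent-only control wells, beyond their mean plus 3 SD; inconclusive = the two replicate wells gave conflicting results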
# KCC2 ouabain: confirmation of human KCC2 modulators with ouabain; shares compounds with Cl transport mod; raw Tl+ flux slope (below DMSO = inhibition, above = activation) at 10 µM; HEK293-KCC2, thallium flux FluoZin2 fluorescence; bidirectional: low = inhibitor, high = activator; 3,700 tested, 48% active;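 active = thallium flux slope beyond 3 SD from same-plate DMSO control mean in most replicates, usually higher, sometimes lower; inconclusive = repeat tests gave conflicting results; inactive = no significant difference from controls in most replicates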;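 also: slope of initial-normalized fluorescence between seconds 10 and 20 after thallium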
# HEK293 Tl flux2: acts in parental HEK cells, second KCC2 counter-screen. 3,700 tested, 33% active. HEK293 parental, thallium flux FluoZin-2 fluorescence slope. shares compounds with Cl transport mod. AID 1718. thallium flux slope at 10 µM;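 active = thallium flux slope above the same plate's solvent-control mean plus 3 SD in both duplicate wells; inconclusive = duplicate wells that disagreed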;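 also: run without ouabain in cells lacking the KCC2 cotransporter; slope of fluorescence scaled to its starting value between 10 and 20 s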
# Starred values were filed as active, the others as inactive; ? = inconclusive; . = no result shown. In the library only some 12% were active in any assay of this set; here they are far more common.
SMILES,L major viab,Diaphorase inh,ROMK primary,Diaph act CS,WT yeast gro inh,Cl transport mod,KCC2 sec1,KCC2 bumet counter,KCC2 secondary2,HEK counter1,KCC2 ouabain,HEK293 Tl flux2
Cc1ccc(S(=O)(=O)NN=C2CCN(Cc3ccccc3)CC2)cc1,0,1,1.5,1,-19,-0.53,.,.,.,.,.,.
O=[N+]([O-])c1ccc(O)c(C2=NNC(c3ccccc3F)C2)c1 (stereo not given),.,.,.,.,.,28*,0.0094,0.034*,0.031,0.025*,0.032*,?
COc1ccc(-n2c(-c3ccc(Cl)cc3)c[n+]3c2CCCCC3)cc1,.,.,.,.,.,0.48,.,.,.,.,.,.
Cc1nn(-c2ccccc2)c(C)c1/C=N/NC(=O)c1cc(C2CC2)[nH]n1,-2,10,.,0.9,8,.,0.0075,0.0046,0.026,0.0071,0.015*,0.0088
O=C(NC(=S)N(CCO)Cc1ccccc1)c1cc(Br)ccc1Cl,-3,13,0.4,0.9,21,10*,0.015*,0.039*,0.033,?,0.033*,0.012
NS(=O)(=O)c1ccc(CCN=Cc2ccccc2O)cc1,32,13,-0.049,0.9,-7,-0.018,.,.,.,.,.,.
CC(C)C(OC(=O)c1cccs1)C(=O)NCc1cccs1 (stereo not given),12,-12,-0.52,1.1,-4,.,.,.,.,.,.,.
CC(=O)CSc1ncnc2sc3c(c12)CCC3,2,18,-1.3,0.8,3,7.1*,0.019,0.024*,0.033,0.014*,0.022*,0.017*
O=C1c2ccccc2C(=O)N1CCOc1ccccc1,-4,.,.,.,.,-0.42,.,.,.,.,.,.
N#Cc1nc(-c2ccco2)oc1N1CCN(Cc2ccccc2)CC1,8,13,-0.42,0.9,7,.,0.0081,0.006,0.026*,0.0069,0.028*,0.0098

# Source: PubChem BioAssay (several laboratories)
